Screening results deposited in PubChem BioAssay by several laboratories.
Shown are actives, neighbours in structure and some others; about 2.1% of the full set was active somewhere.
F508del corr: correctors of CFTR F508del function in bronchial epithelial cells; CFBE cells, YFP halide quenching; stimulated with forskolin plus potentiator P3; % fluorescence drop versus neutral controls; activity (quench increase), % at 7.58 µM; 350,000 tested, 0.36% active; AID 720511;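 active = mean added fluorescence quench of at least 8% versus neutral control, with both replicates also reaching 8%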;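 note: cells transiently co-express mutant CFTR-F508del with the halide-sensitive YFP; corrector assay measuring rescue of mutant channel to the surface after 24 h compound exposure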
MC4R antagonist: human MC4R antagonism in cAMP assay; P32245; MC4R-expressing cells, MTII-stimulated cAMP, LANCE TR-FRET; inhibition, % at 6.5 µM; 360,000 tested, 0.48% active;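 active = inhibition above its plate's cutoff, the mean of tested wells on that plate plus 3 SD, cut at about 29% in these data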;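 note: 0% = Melanotan II alone and 100% = Melanotan II plus saturating MCL0020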
Target sequence (P32245 whole entry, looked up): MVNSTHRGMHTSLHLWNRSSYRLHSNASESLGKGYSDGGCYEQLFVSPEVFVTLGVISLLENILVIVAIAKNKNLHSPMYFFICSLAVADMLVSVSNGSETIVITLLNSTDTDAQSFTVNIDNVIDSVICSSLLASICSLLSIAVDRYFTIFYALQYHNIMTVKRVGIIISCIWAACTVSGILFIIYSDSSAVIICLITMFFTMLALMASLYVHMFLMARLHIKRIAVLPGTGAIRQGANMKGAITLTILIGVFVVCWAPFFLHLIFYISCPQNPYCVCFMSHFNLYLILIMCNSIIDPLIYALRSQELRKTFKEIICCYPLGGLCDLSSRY
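Assay system: human MC4R-expressing U2OS cells; reagent: Melanotan II stimulation of cells; dosing: 6.5 µM single dose; timing: compound 30 min, challenge 1 h, detection 1 h; signal: TR-FRET cAMP assay; replicates: one well per compound, no replicates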
SMARCA2 activ: increases SMARCA2 function in MMTV reporter cells. MG213 cells, MMTV-luciferase reporter, dexamethasone, overnight. activation, % at 9.1 µM. 370,000 tested, 1% active. AID 652017; in the data active = activation above about 7.8%;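 note: 0% = vehicle wells and 100% = reference activator wells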
MC4R barr agon: activates human MC4R beta-arrestin recruitment | 360,000 tested, 0.98% active | U2OS MC4R beta-arrestin complementation, luminescence; percent of melanotan II response, DMSO zero | activation, % at 8.9 µM;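 active = activation above a per-plate cutoff, the mean activation of sample wells on that plate plus 3 SD, cut at about 8% in these data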
An asterisk follows results filed as active; . = not tested or not shown.

SMILES	F508del corr	MC4R antagonist	SMARCA2 activ	MC4R barr agon
O=C(C[C@H]1CC[C@@H]2[C@H](COC[C@H](O)CN2C(=O)Cc2ccccc2)O1)NC1CCC1	-2	.	.	.
CCCC/C(C)=N/NC(=O)CN(c1ccc(Br)cc1)S(=O)(=O)c1ccccc1	.	3	-4	0
COc1ccc(CCNc2ncnc3c2oc2ccccc23)cc1OC	9.3*	6	-7	0
CC(Cc1ccccc1)NC(=O)c1ccc([N+](=O)[O-])cc1 (configuration not stated)	.	3	7.8*	-1
COc1cc2nc(SCc3ccc(Cl)cc3Cl)n(Cc3cccs3)c(=N)c2cc1OC	.	1	0	-1
O=C(/C=C/c1ccccc1)NC(=S)Nc1ccccc1	0	5	0	1
COc1ccc(C2CN=NC23CCc2ccccc2C3=O)cc1 (configuration not stated)	16*	3	0	1
O=C(COc1ncnc2ccccc12)c1ccc(Cl)cc1	-1	0	7.8*	-3
CN1CCN(C(=O)C[C@@H]2C[C@H]3c4cc(NC(=O)Nc5ccc(F)cc5)ccc4O[C@H]3[C@@H](CO)O2)CC1	-1	.	.	.
O=C(N/N=C/c1ccccc1OCc1ccccc1)c1cccs1	.	-1	7.9*	1
Cc1c2ccncc2cc2c1[nH]c1ccccc12	12*	10	3	2
COc1ccc(S(=O)(=O)N2CCC3(CC2)CN(Cc2ccccc2OC)[C@@H](CO)c2[nH]c4cc(OC)ccc4c23)cc1	-1	.	.	.
CCN1C(=O)C2(C(C(=O)c3ccc(C)o3)=C(O)C(=O)N2CCCN2CCOCC2)c2ccccc21 (configuration not stated)	.	4	-3	0
NC(N)=NN=C(c1ccc(F)cc1)c1ccc(C(F)(F)F)cc1	13*	-16	2	-2
N#Cc1c(-c2ccc(F)cc2)c(-c2ccc(F)cc2)nn(CCO)c1=O	18*	-6	-1	-3
C[C@H](CO)N1C[C@H](C)[C@@H](CN(C)CC2CCCCC2)OCc2cn(nn2)CCCC1=O	0	.	.	.
Cc1ccc(O)c(NC(=O)c2cc(-c3ccccc3)on2)c1	3	19	7.8*	0
O=C(Nc1cc(Br)ccc1O)C1CC(c2ccccc2Cl)=NO1 (configuration not stated)	1	5	0	8.6*
NC(N)=N/N=C/c1ccc(OCc2ccccc2Cl)cc1	-3	2	-1	22*
Cc1ccccc1-c1nc(CS(=O)(=O)CC(=O)NCc2ccccc2)c(C)o1	8.8*	16	-5	3
C[C@H]1CN([C@@H](C)CO)C(=O)Cc2cc(NS(C)(=O)=O)ccc2O[C@H]1CN(C)S(C)(=O)=O	-3	.	.	.
COc1ccc(N2C(=O)C(Cl)=C(Nc3ccc(OC)cc3OC)C2=O)cc1	-1	-3	0	13*
Cc1c(Cc2ccccc2)sc(/N=C/c2c(O)ccc3ccccc23)c1C(N)=O	.	-2	.	10*
CCc1ccc(Nc2cnn(-c3nc4ccccc4s3)c(=O)c2Cl)cc1	1	20	-1	8.2*
Cc1ccc(-c2cc(NC=O)c3ncc(-c4cnn(C)c4)n3c2)cc1	.	-25	6	7
SMILES	F508del corr	MC4R antagonist	SMARCA2 activ	MC4R barr agon
COCCn1c(=NC(=O)c2cc(Cl)sc2Cl)sc2cc(S(N)(=O)=O)ccc21	.	17	1	9.3*
CCCC(=O)N1CC2(CCN(C(=O)CC3CC3)CC2)c2c(n(C)c3cc(OC)ccc23)[C@@H]1CO	3	.	.	.
O=C(C[C@H]1CC[C@@H](NC(=O)c2ccc3c(c2)OCO3)[C@@H](CO)O1)NC1Cc2ccccc2C1	0	.	.	.
O=C(C[C@H]1C=C[C@H](NC(=O)Nc2ccc3c(c2)OCO3)[C@@H](CO)O1)NCc1ccc2c(c1)OCO2	0	.	.	.
C[C@@H]1CN([C@@H](C)CO)C(=O)c2cccc(NS(=O)(=O)c3cn(C)cn3)c2O[C@H]1CN(C)Cc1ccc(C(=O)O)cc1	-1	.	.	.
CCCCC(=O)NC(c1ccc(C(C)C)cc1)c1ccc2cccnc2c1O (configuration not stated)	-5	4	-3	-3
C=CC1c2cc(OC)c(OC)cc2CC(C)N1Cc1ccc(OC)cc1 (configuration not stated)	18*	.	.	.
O=[N+]([O-])c1ccc(N=Nc2c(Cl)cc(O)cc2Cl)cc1	10*	4	-7	-2
O=c1c2ccccc2sn1-c1ccccc1F	-3	0	5	0
CN(C)CCN(C(=O)c1ccc2c(c1)OCCO2)c1nc2cc3c(cc2s1)OCO3	1	-2	0	-2
COCCNC(=O)NC12CC3(C)CC(C)(CC(C)(C3)C1)C2	10*	8	3	-2
Cc1ccc(-c2ccc3c(c2)O[C@H](CN(C)Cc2ccccn2)[C@@H](C)CN([C@H](C)CO)S3(=O)=O)cc1	16*	.	.	.
Cc1ccc(-c2ccc3c(c2)O[C@H](CN(C)Cc2ccccn2)[C@@H](C)CN([C@@H](C)CO)S3(=O)=O)cc1	12*	.	.	.
Cc1ccccc1OCC(O)Cn1c(=N)n(Cc2ccccc2)c2ccccc21 (configuration not stated)	0	-1	-3	9.1*
COc1ccccc1Cc1c(-c2cccc(Br)c2)nc2ccc(Br)cn12	0	.	7.9*	.
COc1ccc(C(C)(C)C)cc1NC(=O)COC(=O)c1cc(SC)ccc1Cl	2	4	-5	-1
O=C(c1cc(-c2ccco2)nn1-c1cccc(Cl)c1)N1CCCCC1	.	31*	0	1
O=C(CCl)N(CCc1ccccc1)CCc1ccccc1	1	5	-8	8.3*
CCCCc1nc(Cl)c(CO)n1Cc1ccc(-c2ccccc2-c2nn[nH]n2)cc1	8.1*	3	1	1
COc1cc2ccccc2cc1C(=O)Nc1nccs1	1	-6	1	3
CCCCCCN(C(=O)CCl)c1ccccc1	-1	8	-5	18*
Cc1nc2ccccc2n2c(O)c(CC(=O)O)cc12	.	-30	-3	8.3*
O=C(Nc1ccc(Cl)c(Cl)c1)c1ccc2c(c1)OCO2	0	9	4	9.3*
CCOc1ccc2nc(SCC(=O)N(C)C)[nH]c2c1	.	-1	7.9*	0
Cc1ccc(S(=O)(=O)N(C)C[C@@H]2Oc3ccc(NC(=O)Nc4ccc(F)cc4)cc3C(=O)N([C@H](C)CO)C[C@H]2C)cc1	0	.	.	.
O=C(C[C@H]1CC[C@@H](NC(=O)Nc2ccc(F)cc2)[C@@H](CO)O1)NCc1cccc(F)c1	0	.	.	.
C/C(CC(=O)Nc1ccc(Cl)c(C(F)(F)F)c1)=N\NC(=O)c1ccccc1O	.	6	-1	-1
O=S(=O)(/N=C(/c1ccccc1)N1CCOCC1)c1ccc(Br)cc1	1	11	-1	-3
CCCNC(=O)[C@@H]1[C@@H](CO)[C@@H]2Cn3c(ccc(-c4ccc(C(=O)N(C)C)cc4)c3=O)[C@@H]2N1CCC	2	.	.	.
